For 5 compounds, IC50 and selectivity ratio results are on record in ChEMBL document CHEMBL1126798, “Keto/enol epoxy steroids: a new structural class of HIV-1 Tat inhibitors” (J Med Chem, 1993).

Data set [1] has as its system H9. Kind of data set: Inhibition of HIV-1 replication in H9 cells infected with three different concentrations of HIV IIIB strain. The format is functional, cell-based. The note with it: Homo sapiens. The method in brief: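 H9 cells infected at three HIV IIIB inoculum levels, then exposed to 3-5 compound concentrations for 5 days. Fresh media and compound replaced on day 3. p24 antigen in culture media measured by ELISA on the final day, mean OD with n = 4 per dose. IC50 found for at least two viral doses, over 3-5 individual assays.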

Data set [2] can be described thus: Therapeutic index against HIV-1 whole cell assay was determined, expressed as the ratio of IC50s of cell cytotoxicity to that of HIV replication. The conditions noted are these: human immunodeficiency virus 1, HIV-1 whole cell assay; read-out: Therapeutic index. The method in brief: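 Cytotoxicity: uninfected H9 cells incubated 5 days with the same compound concentrations as the antiviral assay, viable cells counted by trypan blue exclusion. Ratio taken of the cytotoxic IC50 to the IC50 for HIV IIIB replication (p24 ELISA, 5 days, medium and compound renewed day 3).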

Data set [3] concerns the target T1, Protein Tat (Human immunodeficiency virus type 1 group M subtype B (isolate PCV12)(HIV-1), UniProt P04326).
T1 sequence (P04326 whole entry): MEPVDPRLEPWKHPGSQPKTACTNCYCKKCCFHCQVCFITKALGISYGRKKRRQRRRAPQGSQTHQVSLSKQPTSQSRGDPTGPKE
Kind of data set: Inhibition of HIV-1 nuclear regulatory protein Tat. Also on record: species or system Human immunodeficiency virus type 1 (CLONE 12). Summed up: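 SW480 cells co-transfected with an HIV-1 LTR-driven CAT reporter plasmid and an SV40 promoter-driven Tat plasmid. Cells incubated with dose-ranged compound for 48 h. Tat-induced expression read out as CAT enzyme activity. IC50 and 95% confidence intervals taken from percent-inhibition dose-response curves over 3-5 runs. Counter-screen used an SV40 promoter-driven CAT plasmid (Tat-independent).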

Turning to `O=C1CN=C(c2ccc[nH]2)c2cc(Cl)ccc2N1`, the concentration for half-maximal inhibition (IC50) – broadly, the concentration at which inhibition is half-maximal – came to 600 nM in data set [1] and 4000 nM in data set [3]. For the same compound, the selectivity ratio in data set [2] was 5.9.
For the compound `C[C@]12CC[C@H]3[C@@H](CC[C@]45OC4C(=O)C(S(C)(=O)=O)C[C@]35C)[C@@H]1CC[C@@H]2O` (stereo not given in full), the IC50 in data set [1] amounted to 1400 nM; in data set [3], 8400 nM. Moreover, the selectivity ratio in data set [2] is 3.9.
Consider `CC(=O)O[C@H]1CC[C@H]2[C@@H]3CC[C@]45OC4C(=O)C(S(C)(=O)=O)C[C@]5(C)[C@H]3CC[C@]12C` (stereo not given in full), for which the IC50 in data set [1] worked out at 300 nM; in data set [3], 2600 nM. Moreover, the selectivity ratio in data set [2] is 4.3.
Consider `CC(=O)O[C@H]1CCC2C3CC[C@]45O[C@H]4C(O)=C(C(N)=O)C[C@]5(C)C3CC[C@@]21C` (stereo not given in full), for which the IC50 in data set [1] worked out at 2400 nM; in data set [3] it was 2600 nM. Besides, the selectivity ratio in data set [2] was 1.6.
Take `C[C@]12CCC3C(CC[C@]45OC4C(O)=C(C(N)=O)C[C@]35C)C1CC[C@@H]2O` (stereo not given in full): the IC50 in data set [1] turned out to be 1200 nM; in data set [3], 14300 nM. Moreover, the selectivity ratio in data set [2] was determined as 6.5.
